Test results taken from paper PMC5679024 (ACS chemical neuroscience, 2017).
Non-standard residues stand in square brackets, D forms with d. Residues, ends and D or L forms follow the SMILES beside them.

B1: mMC3R with C-terminal NanoLuc or HaloTag (NanoBRET constructs) (receptor, mouse, UniProt P33033 1-323, looked up)
chain: MNSSCCLSSVSPMLPNLSEHPAAPPASNRSGSGFCEQVFIKPEVFLALGIVSLMENILVILAVVRNGNLHSPMYFFLCSLAAADMLVSLSNSLETIMIAVINSDSLTLEDQFIQHMDNIFDSMICISLVASICNLLAIAIDRYVTIFYALRYHSIMTVRKALTLIGVIWVCCGICGVMFIIYSESKMVIVCLITMFFAMVLLMGTLYIHMFLFARLHVQRIAVLPPAGVVAPQQHSCMKGAVTITILLGVFIFCWAPFFLHLVLIITCPTNPYCICYTAHFNTYLVLIMCNSVIDPLIYAFRSLELRNTFKEILCGCNSMNLG

Assays:
[1] = In vitro mouse serum stability assay; type: in vitro ADME; conditions: for half-life / remaining at 0.5 h: serum
[2] = test system: male mice; assay: ICV fasting-refeeding paradigm, energy homeostasis in TSE metabolic cages; type: in vivo, mouse; conditions: 5 nmol ICV
In short: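 Cannula-validated male mice were acclimated for one week in sealed TSE metabolic home cages (12 h light/dark, 23–25 °C) and tested in a cross-over design. Food was removed at lights out for a 22 h fast. At t=0, 2 h before lights out, mice received 5 nmol test compound or saline ICV and food was returned. Mice were watched visually for ≥2 h after dosing.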

[3] = target: mouse melanocortin 3 receptor, mMC3R-Flag, stably expressed on HEK293 cells (mouse) (UniProt P33033)
[4] = target: mouse melanocortin 4 receptor, wildtype mMC4R, stably expressed on HEK293 cells (mouse) (UniProt P56450)
[5] = target: the molecule itself; assay: FRET or BRET
[6] = target: B1; assay: FRET or BRET

For `CC(=O)N[C@@H](Cc1cnc[nH]1)C(=O)N[C@H](Cc1ccccc1)C(=O)N[C@@H](CCCNC(=N)N)C(=O)N[C@@H](Cc1c[nH]c2ccccc12)C(=O)N1CCC[C@H]1C(=O)NCC(=O)N1CCC[C@H]1C(=O)NCC(=O)N1CCC[C@H]1C(=O)NCC(=O)N1CCC[C@H]1C(=O)NCC(=O)N1CCC[C@H]1C(=O)NCC(=O)N1CCC[C@H]1C(=O)NCC(N)=O` [CJL-5-35-1, Ac-His-DPhe-Arg-Trp-(Pro-Gly)6-NH2] (Ac-H[dF]RWPGPGPGPGPGPG-NH2), the half-life [1] was 6 min and the remaining at 0.5 h [1] was no more than 2%.

Work on `N=C(N)NCCC[C@H](NC(=O)[C@@H](Cc1ccccc1)NC(=O)[C@H](Cc1cnc[nH]1)NC(=O)CNC(=O)[C@@H]1CCCN1C(=O)CNC(=O)[C@@H]1CCCN1C(=O)CNC(=O)[C@@H]1CCCN1C(=O)CNC(=O)[C@@H]1CCCN1C(=O)CNC(=O)[C@@H]1CCCN1C(=O)CNC(=O)[C@@H]1CCCN1)C(=O)N[C@@H](Cc1c[nH]c2ccccc12)C(N)=O` [CJL-1-41, (Pro-Gly)6-His-DPhe-Arg-Trp-NH2] (H-PGPGPGPGPGPGH[dF]RW-NH2) yielded a half-life [1] of 6 min and a remaining at 0.5 h [1] of no more than 2%.

With `CC(=O)N[C@@H](Cc1cnc[nH]1)C(=O)N[C@H](Cc1ccccc1)C(=O)N[C@@H](CCCN=C(N)N)C(=O)N[C@@H](Cc1c[nH]c2ccccc12)C(N)=O` [CJL-1-14, Ac-His-DPhe-Arg-Trp-NH2] the remaining at 72 h, 10 µM ([1]; mouse serum) was 12%, the half-life [1] was 1010 min and the “adverse reactions, visual monitoring” value ([2]; at least 2 hours post treatment) was “no adverse reactions”. The ambulatory activity ([2]; fasting-refeeding) was “No significant effects”.

Work on `CC(=O)N[C@@H](Cc1cnc[nH]1)C(=O)N[C@H](Cc1ccccc1)C(=O)N[C@@H](CCCNC(=N)N)C(=O)N[C@@H](Cc1c[nH]c2ccccc12)C(=O)N1CCC[C@H]1C(=O)NCC(=O)N1CCC[C@H]1C(=O)NCC(=O)N1CCC[C@H]1C(=O)NCC(=O)N1CCC[C@H]1C(=O)NCC(=O)N1CCC[C@H]1C(=O)NCC(=O)N1CCC[C@H]1C(=O)NCC(=O)N[C@@H](Cc1cnc[nH]1)C(=O)N[C@H](Cc1ccccc1)C(=O)N[C@@H](CCCNC(=N)N)C(=O)N[C@@H](Cc1c[nH]c2ccccc12)C(N)=O` [CJL-1-31, Ac-His-DPhe-Arg-Trp-(Pro-Gly)6-His-DPhe-Arg-Trp-NH2] (Ac-H[dF]RWPGPGPGPGPGPGH[dF]RW-NH2) yielded a half-life [1] of 6 min and a remaining at 0.5 h [1] of no more than 2%.

In the case of α-MSH (peptide), the Agonist cAMP Based Alpha Screen Results EC50 (nM), stable mMC3R cells [3] is reported as 0.21 nM and the Agonist cAMP Based Alpha Screen Results EC50 (nM), stable mMC4R cells [4] is reported as 3.1 nM.

B1 showed a BRET ratio [5] of 90 mBU.

B2: mMC4R with C-terminal NanoLuc or HaloTag (NanoBRET constructs) (receptor, mouse, UniProt P56450 1-332, looked up)
chain: MNSTHHHGMYTSLHLWNRSSYGLHGNASESLGKGHPDGGCYEQLFVSPEVFVTLGVISLLENILVIVAIAKNKNLHSPMYFFICSLAVADMLVSVSNGSETIVITLLNSTDTDAQSFTVNIDNVIDSVICSSLLASICSLLSIAVDRYFTIFYALQYHNIMTVRRVGIIISCIWAACTVSGVLFIIYSDSSAVIICLISMFFTMLVLMASLYVHMFLMARLHIKRIAVLPGTGTIRQGTNMKGAITLTILIGVFVVCWAPFFLHLLFYISCPQNPYCVCFMSHFNLYLILIMCNAVIDPLIYALRSQELRKTFKEIICFYPLGGICELSSRY
B2 showed a BRET ratio [6] of 150 mBU and a BRET ratio [5] of 100 mBU.
